Test results: ChEMBL document CHEMBL1122415, “Folate antagonists. 20. Synthesis and antitumor and antimalarial properties of trimetrexate and related 6-[(phenylamino)methyl]-2,4-quinazolinediamines” (1983)
Where “and” joins values, the source holds several entries; their conditions need not be identical. Identical values can stand only once.

Key:
[1] = system: Plasmodium berghei; assay: Antimalarial effect against trophozoite-induced Plasmodium berghei in mice (Mus musculus) at 20 mg/kg subcutaneous dose; format: functional
[2] = system: Plasmodium berghei; assay: Antimalarial effect against trophozoite-induced Plasmodium berghei in mice (Mus musculus) after subcutaneous dose of 10 mg/kg; format: functional
[3] = system: Mus musculus; assay: Antimalarial effect against trophozoite-induced Plasmodium berghei in mice (Mus musculus) after subcutaneous administration dose of 40 mg/kg; 1 survival after 60 days; format: functional
[4] = system: Mus musculus; assay: Antimalarial effect against trophozoite-induced Plasmodium berghei in mice (Mus musculus) after subcutaneous after 60 days; format: functional
[5] = system: Plasmodium berghei; assay: Antimalarial effect against trophozoite-induced Plasmodium berghei in mice (Mus musculus) at 40 mg/kg subcutaneous dose; format: functional
[6] = system: Mus musculus; assay: Antimalarial effect against trophozoite-induced Plasmodium berghei in mice (Mus musculus) after subcutaneous administration dose of 80 mg/kg; 1 survived after 60 days of postinfection; format: functional
[7] = system: Plasmodium berghei; assay: Antimalarial effect against trophozoite-induced Plasmodium berghei in mice (Mus musculus) after subcutaneous dose of 160 mg/kg; format: functional
[8] = system: Mus musculus; assay: Antimalarial effect against trophozoite-induced Plasmodium berghei in mice (Mus musculus) after subcutaneous administration dose of 160 mg/kg; 3 survived after 60 days of postinfection; format: functional
[9] = organism: Mus musculus; assay: Daily dose required for 90% parasitaemia in trophozoite induced Plasmodium berghei in 21 mice; format: functional
Outline: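 Oral suppressive test in mice against a normal drug-sensitive P. berghei strain. Drug given continuously in the diet for six consecutive days, with doses as free base equivalent. SD90 is the daily dose (mg/kg) giving 90% suppression of parasitemia versus control mice, estimated graphically on semilog paper.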

[10] = system: L1210; assay: Molar concentration required to reduce the number of L1210 cells by 50% after incubation for 2 days; format: functional, Mus musculus; conditions: read-out: ID50 (the source's name)
Outline: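 L1210 leukemia cells in tissue culture exposed to drug for 2 days. ID50 is the molar concentration that reduces L1210 cell number by 50%. Mithramycin is the reference drug.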

[11] = system: Mus musculus; assay: Antimalarial effect against trophozoite-induced Plasmodium berghei in mice (Mus musculus) after subcutaneous administration dose of 2.5 mg/kg; format: functional
[12] = system: Mus musculus; assay: Antimalarial effect against trophozoite-induced Plasmodium berghei in mice (Mus musculus) after subcutaneous administration dose of 160 mg/kg; 4 survived after 60 days; format: functional
[13] = system: Mus musculus; assay: Antimalarial effect against trophozoite-induced Plasmodium berghei in mice (Mus musculus) after subcutaneous administration dose of 80 mg/kg; 1 survived after 60 days; format: functional
[14] = system: Plasmodium berghei; assay: Antimalarial effect against trophozoite-induced Plasmodium berghei in mice (Mus musculus) at 80 mg/kg subcutaneous dose; format: functional
[15] = system: Plasmodium berghei; assay: Change in mean survival time of Trophozoite-induced Plasmodium berghei infected mice (Mus musculus) after 160 mg/kg subcutaneous dose; 60 days survival; format: functional
[16] = system: Plasmodium berghei; assay: Antimalarial effect against trophozoite-induced Plasmodium berghei in mice (Mus musculus) at 320 mg/kg subcutaneous dose; format: functional
[17] = system: Mus musculus; assay: Antimalarial effect against trophozoite-induced Plasmodium berghei in mice (Mus musculus) after subcutaneous administration dose of 40 mg/kg; 1 survived after 60 days of postinfection; format: functional
[18] = system: Plasmodium berghei; assay: Antimalarial effect against trophozoite-induced Plasmodium berghei in mice (Mus musculus) at 5 mg/kg subcutaneous dose; format: functional
[19] = system: Mus musculus; assay: Antimalarial effect against trophozoite-induced Plasmodium berghei in mice (Mus musculus) after subcutaneous administration dose of 20 mg/kg; 4 survived after 60 days of postinfection; format: functional
[20] = system: Mus musculus; assay: Antimalarial effect against trophozoite-induced Plasmodium berghei in mice (Mus musculus) after subcutaneous administration dose of 10 mg/kg; 1 survived after 60 days of post infection; format: functional
[21] = system: Mus musculus; assay: Antimalarial effect against trophozoite-induced Plasmodium berghei in mice (Mus musculus) after subcutaneous administration dose of 80 mg/kg; 4 survived after 60 days of post infection; format: functional

With `CC1(C)N=C(N)N=C(N)N1c1ccc(Cl)cc1.Cl` [CHLORCYCLOGUANIL HYDROCHLORIDE] the “Delta MST” value [1] was 7.9 days, the “Delta MST” value [2] was 4.9 days and the “Delta MST” value [3] was 13.4 days. The “Delta MST” value [4] was 21.6 days.

For `Nc1nc(N)c2cc(CN(N=O)c3ccc(Cl)c(C(F)(F)F)c3)ccc2n1`, the “Delta MST” value ([1]; 20 mg/kg) was 5.1 days and 5.3 days, the “Delta MST” value [2] was 1.3 days and the “Delta MST” value ([5]; 40 mg/kg) was 10.9 days and 11.1 days. The “Delta MST” value ([6]; 80 mg/kg) was 14.9 days and 15.2 days.

In the case of `CC(=O)O.Nc1nc(N)c2cc(CNc3ccc(Cl)c(Cl)c3)ccc2n1.O.O`, the Delta MST [1] is reported as 5.8 days, the Delta MST [2] is reported as 1.8 days and the “Delta MST” value ([5]; 40 mg/kg) is reported as 11.2 days and 5.8 days. The Delta MST [6] was 11.8 days, the “Delta MST” value ([7]; 160 mg/kg) was 18.8 days and 19.8 days and the “Delta MST” value ([8]; 160 mg/kg) was 11.8 days and 12.1 days. The SD90 [9] was 0.92 mg/kg/day, the IC50 [10] was 18 nM and 23 nM and 67 nM and the “Delta MST” value ([11]; 2.5 mg/kg) was 0.4 days and 0.2 days.

With `Nc1nc(N)c2c(Cl)c(CN(N=O)c3ccc(Cl)c(Cl)c3)ccc2n1` the “Delta MST” value [12] was 21.9 days, the “Delta MST” value ([1]; 20 mg/kg) was 6.1 days and 6.3 days and the “Delta MST” value [13] was 13.4 days. The “Delta MST” value [2] was 3.5 days and the “Delta MST” value [5] was 8.1 days.

In the case of `CC(=O)O.Nc1nc(N)c2cc(CNc3ccc(Cl)c(C(F)(F)F)c3)ccc2n1.O.O`, the “Delta MST” value [1] is reported as 5.1 days, the “Delta MST” value ([2]; 10 mg/kg) is reported as 4.9 days and 2.7 days and the “Delta MST” value ([5]; 40 mg/kg) is reported as 10.5 days and 4.9 days. For the same compound, the “Delta MST” value ([14]; 80 mg/kg) was 27.2 days and 10.3 days, the “Delta MST” value [15] was 23.9 days and the “Delta MST” value [16] was 29.9 days.

For `CCc1nc(N)nc(N)c1-c1ccc(Cl)cc1` [PYRIMETHAMINE], the “Delta MST” value [2] was 5.3 days, the “Delta MST” value [17] was 7.7 days and 6.1 days and the “Delta MST” value [18] was 3.1 days. The “Delta MST” value [11] was 4.7 days.

In the case of `Cc1c(CN(N=O)c2ccc(Cl)c(Cl)c2)ccc2nc(N)nc(N)c12`, the “Delta MST” value [19] is reported as 21.7 days and 24.9 days, the “Delta MST” value ([18]; 5 mg/kg) is reported as 9.9 days and 10.5 days and the “Delta MST” value [20] is reported as 12 days and 11.9 days. It also gave an SD90 [9] of 1.15 mg/kg/day, an IC50 ([10]; Mus musculus, L1210, 48 h) of 70 nM and an IC50 [10] of 100 nM. The “Delta MST” value [11] was 4.1 days.

With `Nc1nc(N)c2cc(NCc3ccc(Cl)c(Cl)c3)ccc2n1` the “Delta MST” value ([5]; 40 mg/kg) was 7.1 days and 2.7 days, the “Delta MST” value ([14]; 80 mg/kg) was 13.1 days and 7.3 days and the “Delta MST” value [7] was 9.9 days. The Delta MST [8] was 9.9 days and the SD90 [9] was 8.5 mg/kg/day.

In the case of `CC(=O)O.COc1cc(NCc2ccc3nc(N)nc(N)c3c2C)cc(OC)c1OC.O`, the “Delta MST” value ([1]; 20 mg/kg) is reported as 12 days and 11.5 days and 7.1 days, the “Delta MST” value [21] is reported as 16.3 days and 14.7 days and the “Delta MST” value [5] is reported as 14.7 days. For the same compound, the “Delta MST” value [14] was 30.8 days, the SD90 [9] was 0.44 mg/kg/day and the IC50 ([10]; Mus musculus, L1210, 48 h) was 11 nM. The IC50 [10] was 20 nM.
